Laboratory results from ChEMBL document CHEMBL4689842, “EUbOPEN Chemogenomics Library wave 1” (2021).

Tested on: Fibroblast
Assay: Multiplex assay against human fibroblast
Assay type: toxicity, cell-based
Method in brief: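 At seeding, live cells were stained with Hoechst33342, BioTracker Green Microtubule Cytoskeleton Dye, MitoTracker Red and Annexin V Alexa Fluor 680. After compound addition they were imaged on a CQ1 microscope at 37°C and 5% CO2, and CellPathfinder machine-learning gating sorted them into Hoechst high-intensity objects or normal cells, with normal cells further split into healthy, pyknosed or fragmented nuclei and pyknosed cells into mitotic or apoptotic. Tubulin, mitochondrial-mass and membrane-permeability phenotypes are given as per cents of cells with healthy nuclei.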

[1] = 12 h, 1 µM, compound concentration 1 uM, replicate 1
[2] = 12 h, 1 µM, compound concentration 1 uM, replicate 2
[3] = 12 h, 10 µM, compound concentration 10 uM, replicate 1
[4] = 12 h, 10 µM, compound concentration 10 uM, replicate 2
[5] = 24 h, 1 µM, compound concentration 1 uM, replicate 1
[6] = 24 h, 1 µM, compound concentration 1 uM, replicate 2
[7] = 24 h, 10 µM, compound concentration 10 uM, replicate 1
[8] = 24 h, 10 µM, compound concentration 10 uM, replicate 2
[9] = 48 h, 1 µM, compound concentration 1 uM, replicate 1
[10] = 48 h, 1 µM, compound concentration 1 uM, replicate 2
[11] = 48 h, 10 µM, compound concentration 10 uM, replicate 1
[12] = 48 h, 10 µM, compound concentration 10 uM, replicate 2

Q: `Cc1cn(-c2cc(NC(=O)c3ccc(C)c(Nc4nccc(-c5cccnc5)n4)c3)cc(C(F)(F)F)c2)cn1` [NILOTINIB] was tested. Which “Population Apoptotic (%)” value [1] did it give?
A: 62%

Q: And the “Population Fragmented Nuclei (%)” value [1]?
A: 36%

Q: What about the “Population Healthy Nuclei (%)” value [1] of the same molecule?
A: 29%

Q: And the “Population Hoechst High Intensity Objects (%)” value [1]?
A: 8%

Q: And the “Population Membrane Permeable-Phenotype (%)” value [1]?
A: 16%

Q: What about the “Population Mitochondria Different-Phenotype (%)” value [1] of the same molecule?
A: 20%

Q: And the “Population Mitotic Cells (%)” value [1]?
A: 37%

Q: And the “Population Normal (%)” value [1]?
A: 91%

Q: What about the “Population Pyknosed Nuclei (%)” value [1] of the same molecule?
A: 34%

Q: What about the “Population Tubulin-Different-Phenotype (%)” value [1] of the same molecule?
A: 83%

Q: What about the “Total Cell Count” value [1] of the same molecule?
A: 160

Q: And the “Population Apoptotic (%)” value [2]?
A: 25%

Q: What about the “Population Fragmented Nuclei (%)” value [2] of the same molecule?
A: 1%

Q: And the “Population Healthy Nuclei (%)” value [2]?
A: 86%

Q: What about the “Population Membrane Permeable-Phenotype (%)” value [2] of the same molecule?
A: 1%

Q: And the “Population Mitochondria Different-Phenotype (%)” value [2]?
A: 18%

Q: And the “Population Mitotic Cells (%)” value [2]?
A: 75%

Q: And the “Population Pyknosed Nuclei (%)” value [2]?
A: 11%

Q: What about the “Population Tubulin-Different-Phenotype (%)” value [2] of the same molecule?
A: 10%

Q: What about the “Total Cell Count” value [2] of the same molecule?
A: 66

Q: What about the “Population Apoptotic (%)” value [3] of the same molecule?
A: 78%

Q: And the “Population Fragmented Nuclei (%)” value [3]?
A: 42%

Q: What about the “Population Healthy Nuclei (%)” value [3] of the same molecule?
A: 46%

Q: What about the “Population Hoechst High Intensity Objects (%)” value [3] of the same molecule?
A: 44%

Q: What about the “Population Membrane Permeable-Phenotype (%)” value [3] of the same molecule?
A: 4%

Q: And the “Population Mitochondria Different-Phenotype (%)” value [3]?
A: 0%

Q: What about the “Population Mitotic Cells (%)” value [3] of the same molecule?
A: 21%

Q: What about the “Population Normal (%)” value [3] of the same molecule?
A: 55%

Q: And the “Population Pyknosed Nuclei (%)” value [3]?
A: 10%

Q: What about the “Population Tubulin-Different-Phenotype (%)” value [3] of the same molecule?
A: 2%

Q: What about the “Total Cell Count” value [3] of the same molecule?
A: 2441

Q: What about the “Population Apoptotic (%)” value [4] of the same molecule?
A: 33%

Q: And the “Population Fragmented Nuclei (%)” value [4]?
A: 18%

Q: And the “Population Healthy Nuclei (%)” value [4]?
A: 72%

Q: And the “Population Hoechst High Intensity Objects (%)” value [4]?
A: 7%

Q: And the “Population Mitochondria Different-Phenotype (%)” value [4]?
A: 61%

Q: What about the “Population Mitotic Cells (%)” value [4] of the same molecule?
A: 66%

Q: And the “Population Normal (%)” value [4]?
A: 92%

Q: What about the “Population Pyknosed Nuclei (%)” value [4] of the same molecule?
A: 9%

Q: And the “Population Tubulin-Different-Phenotype (%)” value [4]?
A: 63%

Q: And the “Total Cell Count” value [4]?
A: 73

Q: And the “Population Apoptotic (%)” value [5]?
A: 56%

Q: And the “Population Fragmented Nuclei (%)” value [5]?
A: 32%

Q: And the “Population Healthy Nuclei (%)” value [5]?
A: 29%

Q: And the “Population Hoechst High Intensity Objects (%)” value [5]?
A: 13%

Q: And the “Population Membrane Permeable-Phenotype (%)” value [5]?
A: 17%

Q: What about the “Population Mitochondria Different-Phenotype (%)” value [5] of the same molecule?
A: 32%

Q: And the “Population Mitotic Cells (%)” value [5]?
A: 43%

Q: What about the “Population Normal (%)” value [5] of the same molecule?
A: 86%

Q: What about the “Population Pyknosed Nuclei (%)” value [5] of the same molecule?
A: 38%

Q: What about the “Population Tubulin-Different-Phenotype (%)” value [5] of the same molecule?
A: 92%

Q: And the “Total Cell Count” value [5]?
A: 159

Q: And the “Population Apoptotic (%)” value [6]?
A: 40%

Q: What about the “Population Fragmented Nuclei (%)” value [6] of the same molecule?
A: 14%

Q: And the “Population Healthy Nuclei (%)” value [6]?
A: 79%

Q: And the “Population Hoechst High Intensity Objects (%)” value [6]?
A: 5%

Q: What about the “Population Membrane Permeable-Phenotype (%)” value [6] of the same molecule?
A: 2%

Q: And the “Population Mitochondria Different-Phenotype (%)” value [6]?
A: 20%

Q: What about the “Population Mitotic Cells (%)” value [6] of the same molecule?
A: 60%

Q: And the “Population Normal (%)” value [6]?
A: 94%

Q: And the “Population Pyknosed Nuclei (%)” value [6]?
A: 5%

Q: And the “Population Tubulin-Different-Phenotype (%)” value [6]?
A: 12%

Q: What about the “Total Cell Count” value [6] of the same molecule?
A: 67

Q: What about the “Population Apoptotic (%)” value [7] of the same molecule?
A: 77%

Q: What about the “Population Fragmented Nuclei (%)” value [7] of the same molecule?
A: 45%

Q: And the “Population Healthy Nuclei (%)” value [7]?
A: 45%

Q: What about the “Population Hoechst High Intensity Objects (%)” value [7] of the same molecule?
A: 50%

Q: And the “Population Membrane Permeable-Phenotype (%)” value [7]?
A: 3%

Q: What about the “Population Mitochondria Different-Phenotype (%)” value [7] of the same molecule?
A: 0%

Q: And the “Population Mitotic Cells (%)” value [7]?
A: 22%

Q: And the “Population Normal (%)” value [7]?
A: 49%

Q: What about the “Population Pyknosed Nuclei (%)” value [7] of the same molecule?
A: 9%

Q: What about the “Population Tubulin-Different-Phenotype (%)” value [7] of the same molecule?
A: 2%

Q: And the “Total Cell Count” value [7]?
A: 2873

Q: And the “Population Apoptotic (%)” value [8]?
A: 0%

Q: What about the “Population Fragmented Nuclei (%)” value [8] of the same molecule?
A: 12%

Q: What about the “Population Healthy Nuclei (%)” value [8] of the same molecule?
A: 83%

Q: And the “Population Hoechst High Intensity Objects (%)” value [8]?
A: 2%

Q: What about the “Population Membrane Permeable-Phenotype (%)” value [8] of the same molecule?
A: 1%

Q: And the “Population Mitochondria Different-Phenotype (%)” value [8]?
A: 42%

Q: What about the “Population Mitotic Cells (%)” value [8] of the same molecule?
A: 100%

Q: What about the “Population Normal (%)” value [8] of the same molecule?
A: 97%

Q: What about the “Population Pyknosed Nuclei (%)” value [8] of the same molecule?
A: 4%

Q: What about the “Population Tubulin-Different-Phenotype (%)” value [8] of the same molecule?
A: 30%

Q: What about the “Total Cell Count” value [8] of the same molecule?
A: 93

Q: What about the “Population Apoptotic (%)” value [9] of the same molecule?
A: 67%

Q: What about the “Population Fragmented Nuclei (%)” value [9] of the same molecule?
A: 32%

Q: And the “Population Healthy Nuclei (%)” value [9]?
A: 40%

Q: And the “Population Hoechst High Intensity Objects (%)” value [9]?
A: 16%

Q: What about the “Population Membrane Permeable-Phenotype (%)” value [9] of the same molecule?
A: 10%

Q: What about the “Population Mitochondria Different-Phenotype (%)” value [9] of the same molecule?
A: 29%

Q: And the “Population Mitotic Cells (%)” value [9]?
A: 32%

Q: And the “Population Normal (%)” value [9]?
A: 83%

Q: And the “Population Pyknosed Nuclei (%)” value [9]?
A: 26%

Q: And the “Population Tubulin-Different-Phenotype (%)” value [9]?
A: 72%

Q: What about the “Total Cell Count” value [9] of the same molecule?
A: 138

Q: And the “Population Apoptotic (%)” value [10]?
A: 100%

Q: And the “Population Fragmented Nuclei (%)” value [10]?
A: 19%

Q: And the “Population Healthy Nuclei (%)” value [10]?
A: 79%

Q: And the “Population Hoechst High Intensity Objects (%)” value [10]?
A: 11%

Q: And the “Population Membrane Permeable-Phenotype (%)” value [10]?
A: 5%

Q: And the “Population Mitochondria Different-Phenotype (%)” value [10]?
A: 2%

Q: And the “Population Mitotic Cells (%)” value [10]?
A: 0%

Q: And the “Population Normal (%)” value [10]?
A: 89%

Q: And the “Population Pyknosed Nuclei (%)” value [10]?
A: 1%

Q: And the “Population Tubulin-Different-Phenotype (%)” value [10]?
A: 5%

Q: What about the “Total Cell Count” value [10] of the same molecule?
A: 100

Q: What about the “Population Apoptotic (%)” value [11] of the same molecule?
A: 47%

Q: What about the “Population Fragmented Nuclei (%)” value [11] of the same molecule?
A: 45%

Q: And the “Population Healthy Nuclei (%)” value [11]?
A: 43%

Q: And the “Population Hoechst High Intensity Objects (%)” value [11]?
A: 61%

Q: What about the “Population Membrane Permeable-Phenotype (%)” value [11] of the same molecule?
A: 4%

Q: And the “Population Mitochondria Different-Phenotype (%)” value [11]?
A: 0%

Q: What about the “Population Mitotic Cells (%)” value [11] of the same molecule?
A: 52%

Q: What about the “Population Normal (%)” value [11] of the same molecule?
A: 38%

Q: What about the “Population Pyknosed Nuclei (%)” value [11] of the same molecule?
A: 10%

Q: And the “Population Tubulin-Different-Phenotype (%)” value [11]?
A: 2%

Q: What about the “Total Cell Count” value [11] of the same molecule?
A: 2935

Q: And the “Population Apoptotic (%)” value [12]?
A: 100%

Q: What about the “Population Fragmented Nuclei (%)” value [12] of the same molecule?
A: 28%

Q: And the “Population Healthy Nuclei (%)” value [12]?
A: 65%

Q: And the “Population Hoechst High Intensity Objects (%)” value [12]?
A: 25%

Q: And the “Population Membrane Permeable-Phenotype (%)” value [12]?
A: 15%

Q: What about the “Population Mitochondria Different-Phenotype (%)” value [12] of the same molecule?
A: 9%

Q: What about the “Population Mitotic Cells (%)” value [12] of the same molecule?
A: 0%

Q: What about the “Population Normal (%)” value [12] of the same molecule?
A: 74%

Q: What about the “Population Pyknosed Nuclei (%)” value [12] of the same molecule?
A: 6%

Q: What about the “Population Tubulin-Different-Phenotype (%)” value [12] of the same molecule?
A: 81%

Q: And the “Total Cell Count” value [12]?
A: 66
